Reference: ChEMBL document CHEMBL1629517, “Molecular properties prediction, synthesis and antimicrobial activity of some newer oxadiazole derivatives” (2010)
In brackets after ≈: the same amount, converted by molar mass.

Key:
[1] = tested on: Staphylococcus aureus; assay: Antibacterial activity against Staphylococcus aureus ATCC 25923 at 100 ug/ml after 24 hrs by disc-diffusion method; format: functional; settings: ATCC 25923, 24 h, read-out: IZ
[2] = tested on: Staphylococcus aureus; assay: Antibacterial activity against Staphylococcus aureus ATCC 25923 at 200 ug/ml after 24 hrs by disc-diffusion method; format: functional; settings: ATCC 25923, 24 h, read-out: IZ
[3] = tested on: Bacillus subtilis; assay: Antibacterial activity against Bacillus subtilis ATCC 6633 at 100 ug/ml after 24 hrs by disc-diffusion method; format: functional; settings: ATCC 6633, 24 h, read-out: IZ
[4] = tested on: Bacillus subtilis; assay: Antibacterial activity against Bacillus subtilis ATCC 6633 at 200 ug/ml after 24 hrs by disc-diffusion method; format: functional; settings: ATCC 6633, 24 h, read-out: IZ
[5] = tested on: Escherichia coli; assay: Antibacterial activity against Escherichia coli ATCC 25922 at 100 ug/ml after 24 hrs by disc-diffusion method; format: functional; settings: ATCC 25922, 24 h, read-out: IZ
[6] = tested on: Escherichia coli; assay: Antibacterial activity against Escherichia coli ATCC 25922 at 200 ug/ml after 24 hrs by disc-diffusion method; format: functional; settings: ATCC 25922, 24 h, read-out: IZ
[7] = tested on: Pseudomonas aeruginosa; assay: Antibacterial activity against Pseudomonas aeruginosa ATCC 27853 at 100 ug/ml after 24 hrs by disc-diffusion method; format: functional; settings: ATCC 27853, 24 h, read-out: IZ
[8] = tested on: Pseudomonas aeruginosa; assay: Antibacterial activity against Pseudomonas aeruginosa ATCC 27853 at 200 ug/ml after 24 hrs by disc-diffusion method; format: functional; settings: ATCC 27853, 24 h, read-out: IZ
[9] = tested on: Staphylococcus aureus; assay: Antibacterial activity against Staphylococcus aureus ATCC 25923 after 24 hrs by broth dilution technique; format: functional; settings: ATCC 25923, 24 h
How it was run: (§1)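 MIC by broth dilution: nutrient broth containing logarithmic two-fold serial dilutions of compound was inoculated with about 5 × 10⁵ c.f.u. of actively dividing bacteria.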

[10] = tested on: Bacillus subtilis; assay: Antibacterial activity against Bacillus subtilis ATCC 6633 after 24 hrs by broth dilution technique; format: functional; settings: ATCC 6633, 24 h; how it was run: as §1
[11] = tested on: Escherichia coli; assay: Antibacterial activity against Escherichia coli ATCC 25922 after 24 hrs by broth dilution technique; format: functional; settings: ATCC 25922, 24 h; how it was run: as §1
[12] = tested on: Pseudomonas aeruginosa; assay: Antibacterial activity against Pseudomonas aeruginosa ATCC 27853 after 24 hrs by broth dilution technique; format: functional; settings: ATCC 27853, 24 h; how it was run: as §1
[13] = tested on: Staphylococcus aureus; assay: Antibacterial activity against Staphylococcus aureus ATCC 25923 after 18 to 24 hrs; format: functional
[14] = tested on: Bacillus subtilis; assay: Antibacterial activity against Bacillus subtilis ATCC 6633 after 18 to 24 hrs; format: functional
[15] = tested on: Escherichia coli; assay: Antibacterial activity against Escherichia coli ATCC 25922 after 18 to 24 hrs; format: functional
[16] = tested on: Pseudomonas aeruginosa; assay: Antibacterial activity against Pseudomonas aeruginosa ATCC 27853 after 18 to 24 hrs; format: functional
[17] = tested on: Aspergillus niger; assay: Antifungal activity against Aspergillus niger at 200 ug/ml after 48 hrs by agar diffusion method; format: functional; settings: read-out: IZ
How it was run: (§2)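 Agar well diffusion on Sabouraud agar (peptone 1 g, D-glucose 4 g, agar 2 g per 100 ml water, pH 5.7). Plates were lawned with a saline suspension of spores, excess was decanted, and plates were dried 1 h at 37 °C. Compounds in DMSO went into punched wells, and inhibition zones were measured against controls, with voriconazole as standard.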

[18] = tested on: Candida albicans; assay: Antifungal activity against Candida albicans at 100 ug/ml after 48 hrs by agar diffusion method; format: functional; settings: read-out: IZ; how it was run: as §2
[19] = tested on: Candida albicans; assay: Antifungal activity against Candida albicans at 200 ug/ml after 48 hrs by agar diffusion method; format: functional; settings: read-out: IZ; how it was run: as §2
[20] = tested on: Aspergillus niger; assay: Antifungal activity against Aspergillus niger after 48 hrs; format: functional
[21] = tested on: Candida albicans; assay: Antifungal activity against Candida albicans after 48 hrs; format: functional
[22] = tested on: Aspergillus niger; assay: Antifungal activity against Aspergillus niger at 100 ug/ml after 3 to 4 days by agar diffusion method; settings: read-out: IZ

Compound	MIC [9]	MIC [10]	MIC [11]	MIC [12]	zone of inhibition at 100 µg/mL [1]	zone of inhibition at 200 µg/mL [2]	zone of inhibition at 100 µg/mL [3]	zone of inhibition at 200 µg/mL [4]	zone of inhibition at 100 µg/mL [5]	zone of inhibition at 200 µg/mL [6]	zone of inhibition at 100 µg/mL [7]	zone of inhibition at 200 µg/mL [8]	MBC [13]	MBC [14]	MBC [15]	MBC [16]	zone of inhibition at 200 µg/mL [17]	zone of inhibition at 100 µg/mL [18]	zone of inhibition at 200 µg/mL [19]	MFC [20]	also measured
COc1cc(/C=C/C(=O)c2ccc(O)cc2)ccc1OCc1nnc(-c2ccccc2)o1	25 µg/mL (≈ 58.4 µM)	12.5 µg/mL (≈ 29.2 µM)	12.5 µg/mL (≈ 29.2 µM)	25 µg/mL (≈ 58.4 µM)	17 mm	18 mm	13 mm	15 mm	21 mm	23 mm	25 mm	27 mm	50 µg/mL (≈ 117 µM)	25 µg/mL (≈ 58.4 µM)	50 µg/mL (≈ 117 µM)	50 µg/mL (≈ 117 µM)	24 mm	16 mm	18 mm	50 µg/mL (≈ 117 µM)	MIC [20]: 25 µg/mL (≈ 58.4 µM); MFC [21]: 25 µg/mL (≈ 58.4 µM); MIC [21]: 12.5 µg/mL (≈ 29.2 µM); zone of inhibition at 100 µg/mL [22]: 22 mm
COc1ccc(C(=O)/C=C/c2ccc(OCc3nnc(-c4ccccc4)o3)c(OC)c2)cc1	12.5 µg/mL (≈ 28.3 µM)	6 µg/mL (≈ 13.6 µM)	12.5 µg/mL (≈ 28.3 µM)	12.5 µg/mL (≈ 28.3 µM)	16 mm	18 mm	12 mm	14 mm	19 mm	21 mm	25 mm	26 mm	25 µg/mL (≈ 56.5 µM)	12.5 µg/mL (≈ 28.3 µM)	25 µg/mL (≈ 56.5 µM)	50 µg/mL (≈ 113 µM)	24 mm	15 mm	17 mm	25 µg/mL (≈ 56.5 µM)	MIC [20]: 12.5 µg/mL (≈ 28.3 µM); MFC [21]: 25 µg/mL (≈ 56.5 µM); MIC [21]: 6 µg/mL (≈ 13.6 µM); zone of inhibition at 100 µg/mL [22]: 23 mm
COc1ccc(C(=O)/C=C/c2ccc(OCc3nnc(COc4ccccc4)o3)c(OC)c2)cc1	12.5 µg/mL (≈ 26.5 µM)	12.5 µg/mL (≈ 26.5 µM)	25 µg/mL (≈ 52.9 µM)	25 µg/mL (≈ 52.9 µM)	17 mm	19 mm	13 mm	16 mm	21 mm	22 mm	26 mm	28 mm	25 µg/mL (≈ 52.9 µM)	12.5 µg/mL (≈ 26.5 µM)	12.5 µg/mL (≈ 26.5 µM)	12.5 µg/mL (≈ 26.5 µM)	19 mm	11 mm	14 mm	12.5 µg/mL (≈ 26.5 µM)	MIC [20]: 6 µg/mL (≈ 12.7 µM); MFC [21]: 25 µg/mL (≈ 52.9 µM); MIC [21]: 12.5 µg/mL (≈ 26.5 µM); zone of inhibition at 100 µg/mL [22]: 16 mm

These reach a lower MIC [9]. Values come first.

MIC [9]	MIC [10]	MIC [11]	MIC [12]	Compound	zone of inhibition at 100 µg/mL [1]	zone of inhibition at 200 µg/mL [2]	zone of inhibition at 100 µg/mL [3]	zone of inhibition at 200 µg/mL [4]	zone of inhibition at 100 µg/mL [5]	zone of inhibition at 200 µg/mL [6]	zone of inhibition at 100 µg/mL [7]	zone of inhibition at 200 µg/mL [8]	MBC [13]	MBC [14]	MBC [15]	MBC [16]	zone of inhibition at 200 µg/mL [17]	zone of inhibition at 100 µg/mL [18]	zone of inhibition at 200 µg/mL [19]	MFC [20]	also measured
6 µg/mL (≈ 14 µM)	6 µg/mL (≈ 14 µM)	6 µg/mL (≈ 14 µM)	6 µg/mL (≈ 14 µM)	COc1cc(/C=C/C(=O)c2ccccc2)ccc1OCc1nnc(-c2ccccc2O)o1	17 mm	19 mm	15 mm	16 mm	20 mm	22 mm	25 mm	27 mm	12.5 µg/mL (≈ 29.2 µM)	12.5 µg/mL (≈ 29.2 µM)	12.5 µg/mL (≈ 29.2 µM)	12.5 µg/mL (≈ 29.2 µM)	25 mm	18 mm	20 mm	12.5 µg/mL (≈ 29.2 µM)	MIC [20]: 6 µg/mL (≈ 14 µM); MFC [21]: 12.5 µg/mL (≈ 29.2 µM); MIC [21]: 6 µg/mL (≈ 14 µM); zone of inhibition at 100 µg/mL [22]: 22 mm
6 µg/mL (≈ 13.1 µM)	6 µg/mL (≈ 13.1 µM)	6 µg/mL (≈ 13.1 µM)	12.5 µg/mL (≈ 27.3 µM)	COc1ccc(C(=O)/C=C/c2ccc(OCc3nnc(-c4ccccc4O)o3)c(OC)c2)cc1	21 mm	23 mm	18 mm	20 mm	25 mm	26 mm	30 mm	32 mm	6 µg/mL (≈ 13.1 µM)	12.5 µg/mL (≈ 27.3 µM)	12.5 µg/mL (≈ 27.3 µM)	25 µg/mL (≈ 54.5 µM)	26 mm	19 mm	21 mm	12.5 µg/mL (≈ 27.3 µM)	MIC [20]: 6 µg/mL (≈ 13.1 µM); MFC [21]: 12.5 µg/mL (≈ 27.3 µM); MIC [21]: 6 µg/mL (≈ 13.1 µM); zone of inhibition at 100 µg/mL [22]: 25 mm
6 µg/mL (≈ 13.5 µM)	6 µg/mL (≈ 13.5 µM)	12.5 µg/mL (≈ 28.1 µM)	6 µg/mL (≈ 13.5 µM)	COc1cc(/C=C/C(=O)c2ccc(O)cc2)ccc1OCc1nnc(-c2ccccc2O)o1	19 mm	20 mm	16 mm	18 mm	23 mm	24 mm	27 mm	28 mm	12.5 µg/mL (≈ 28.1 µM)	12.5 µg/mL (≈ 28.1 µM)	25 µg/mL (≈ 56.3 µM)	12.5 µg/mL (≈ 28.1 µM)	29 mm	21 mm	24 mm	12.5 µg/mL (≈ 28.1 µM)	MIC [20]: 6 µg/mL (≈ 13.5 µM); MFC [21]: 12.5 µg/mL (≈ 28.1 µM); MIC [21]: 6 µg/mL (≈ 13.5 µM); zone of inhibition at 100 µg/mL [22]: 27 mm
6 µg/mL (≈ 13.6 µM)	12.5 µg/mL (≈ 28.3 µM)	12.5 µg/mL (≈ 28.3 µM)	12.5 µg/mL (≈ 28.3 µM)	COc1cc(/C=C/C(=O)c2ccccc2)ccc1OCc1nnc(COc2ccccc2)o1	15 mm	17 mm	12 mm	14 mm	18 mm	20 mm	23 mm	24 mm	12.5 µg/mL (≈ 28.3 µM)	25 µg/mL (≈ 56.5 µM)	12.5 µg/mL (≈ 28.3 µM)	25 µg/mL (≈ 56.5 µM)	25 mm	16 mm	18 mm	12.5 µg/mL (≈ 28.3 µM)	MIC [20]: 6 µg/mL (≈ 13.6 µM); MFC [21]: 25 µg/mL (≈ 56.5 µM); MIC [21]: 12.5 µg/mL (≈ 28.3 µM); zone of inhibition at 100 µg/mL [22]: 22 mm
